ChEMBL document CHEMBL5357044, “Discovery of a dual-acting inhibitor of interleukin-1β and STATs for the treatment of inflammatory bowel disease” (RSC Med Chem, 2024)
Calls of active or inactive are those of the source. No cut-off for these calls is given here.

Key:
[1] = molecular target: Signal transducer and activator of transcription 3 (Mus musculus) (UniProt P42227); test: Inhibition of STAT3 expression in LPS-treated mouse J774.A1 cells at 50 to 200 nM treated for 1 hr by Western blot analysis; type: cell-based; conditions: dose 50-200 nM
Chain of Signal transducer and activator of transcription 3 (Mus musculus) (P42227 whole entry): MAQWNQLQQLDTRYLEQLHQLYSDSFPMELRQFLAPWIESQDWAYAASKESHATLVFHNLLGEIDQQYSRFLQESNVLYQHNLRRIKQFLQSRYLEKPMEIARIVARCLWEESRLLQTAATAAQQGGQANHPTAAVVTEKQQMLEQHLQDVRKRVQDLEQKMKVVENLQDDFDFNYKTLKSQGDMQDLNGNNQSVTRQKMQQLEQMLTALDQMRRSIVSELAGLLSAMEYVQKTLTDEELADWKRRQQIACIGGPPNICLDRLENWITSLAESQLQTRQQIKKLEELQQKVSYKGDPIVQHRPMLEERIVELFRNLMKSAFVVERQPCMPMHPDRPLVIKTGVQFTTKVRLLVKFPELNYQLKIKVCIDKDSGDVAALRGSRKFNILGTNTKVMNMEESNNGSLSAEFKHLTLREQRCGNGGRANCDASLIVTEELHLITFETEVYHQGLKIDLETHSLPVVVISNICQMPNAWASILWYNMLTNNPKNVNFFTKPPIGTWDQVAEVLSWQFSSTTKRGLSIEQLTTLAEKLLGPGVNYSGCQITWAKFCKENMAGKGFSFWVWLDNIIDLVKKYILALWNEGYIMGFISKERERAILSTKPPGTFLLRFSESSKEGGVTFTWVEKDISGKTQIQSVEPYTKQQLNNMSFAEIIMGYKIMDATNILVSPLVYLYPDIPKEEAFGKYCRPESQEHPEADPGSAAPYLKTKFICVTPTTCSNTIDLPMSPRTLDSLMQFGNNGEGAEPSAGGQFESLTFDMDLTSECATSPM
Procedure, shortened: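 J774A.1 cells pretreated with LPS and compound, lysed in RIPA. pSTAT1, STAT1, pSTAT3, STAT3, pSTAT5 and STAT5 detected by SDS-PAGE western blot with ECL.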

J774.A1 = test: Inhibition of intracellular ROS generation in mouse J774.A1 cells at 0.125 to 0.5 uM pretreated for 1 hr followed by nigericin treatment for 1 hr by DCFH-DA staining based fluorescence microscopy; type: functional, cell-based; conditions: dose 0.125-0.5 µM, time 2.0 hrs
Procedure, shortened: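 J774A.1 cells processed through NLRP3 activation protocol (LPS 1 μg mL−1 5 h, compound, nigericin 10 μM 1 h). Loaded with DCFH-DA 20 μM at 37 °C for 30 min and washed twice with D-PBS. Fluorescence read at Ex/Em 492/520.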

[2] = molecular target: NACHT, LRR and PYD domains-containing protein 3 (Mus musculus) (UniProt Q8R4B8); test: Inhibition of NLRP3 inflammasome activation in mouse BMDM cells assessed as reduction in LPS-stimulated IL-1beta level at 50 to 200 nM pretreated for 1 hr followed by imiquimod treatment for 2 hrs by ELISA; type: cell-based; conditions: dose 50-200 nM, time 3.0 hrs
Chain of NACHT, LRR and PYD domains-containing protein 3 (Mus musculus) (Q8R4B8 whole entry, the tested form may be a part): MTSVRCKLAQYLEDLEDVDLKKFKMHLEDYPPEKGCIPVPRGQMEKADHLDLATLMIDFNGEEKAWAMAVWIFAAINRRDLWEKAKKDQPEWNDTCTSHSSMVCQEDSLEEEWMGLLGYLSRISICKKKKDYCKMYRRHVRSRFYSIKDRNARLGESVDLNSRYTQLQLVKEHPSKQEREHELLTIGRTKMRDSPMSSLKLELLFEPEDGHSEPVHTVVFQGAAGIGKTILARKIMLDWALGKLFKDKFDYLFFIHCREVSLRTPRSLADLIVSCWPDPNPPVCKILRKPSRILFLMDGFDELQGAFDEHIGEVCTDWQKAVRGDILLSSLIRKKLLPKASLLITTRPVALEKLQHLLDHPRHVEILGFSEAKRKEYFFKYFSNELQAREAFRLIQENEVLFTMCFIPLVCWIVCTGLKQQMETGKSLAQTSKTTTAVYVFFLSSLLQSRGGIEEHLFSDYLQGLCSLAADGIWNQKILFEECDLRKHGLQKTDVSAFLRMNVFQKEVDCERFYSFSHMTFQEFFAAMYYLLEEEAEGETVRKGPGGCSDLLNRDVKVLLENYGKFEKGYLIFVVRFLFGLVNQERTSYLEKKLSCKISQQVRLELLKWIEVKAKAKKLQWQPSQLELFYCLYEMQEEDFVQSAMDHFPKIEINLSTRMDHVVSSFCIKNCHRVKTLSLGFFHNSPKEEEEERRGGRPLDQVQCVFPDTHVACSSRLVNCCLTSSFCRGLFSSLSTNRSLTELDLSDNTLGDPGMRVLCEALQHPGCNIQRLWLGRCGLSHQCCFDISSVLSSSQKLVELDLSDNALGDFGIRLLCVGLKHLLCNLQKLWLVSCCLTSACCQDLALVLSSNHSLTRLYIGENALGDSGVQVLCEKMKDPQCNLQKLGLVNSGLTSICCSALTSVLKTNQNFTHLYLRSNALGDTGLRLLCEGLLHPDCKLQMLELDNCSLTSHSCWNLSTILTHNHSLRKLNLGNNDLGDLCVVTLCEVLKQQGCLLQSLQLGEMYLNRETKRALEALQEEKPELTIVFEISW
Procedure, shortened: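 Bone-marrow macrophages in RPMI 1640/10% FBS/M-CSF. LPS priming at 0.5 μg mL−1 for 3 h, compound 1 h. NLRP3 then triggered by nigericin 10 μM for 0.5 h or imiquimod 900 μM for 2 h. Supernatant IL-1β by ELISA.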

[3] = molecular target: NACHT, LRR and PYD domains-containing protein 3 (Mus musculus) (UniProt Q8R4B8); test: Inhibition of NLRP3 inflammasome activation in mouse BMDM cells assessed as reduction in LPS-stimulated ASC specks formation at 50 to 200 nM pretreated for 1 hr followed by nigericin treatment for 30 mins by immunofluorescence analysis; type: cell-based; conditions: dose 50-200 nM, time 1.5 hrs
Procedure, shortened: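 BMDMs primed with LPS 1.5 μg mL−1 for 3 h at 37 °C, compound for 1 h, nigericin 10 μM for 30 min. Fixed in 4% paraformaldehyde and permeabilized with 1% Triton X-100. Blocked in 1% BSA, primary antibody overnight at 4 °C, rhodamine secondary plus DAPI. ASC specks counted by fluorescence microscopy.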

- inhibition [1]: inactive
- inhibition [2]: Active
- inhibition [3]: Active
Compound: Cc1cc(/C=C/C(=O)c2ccc(C(=O)N[C@@H](Cc3ccccc3)C(=O)N[C@@H](CC(C)C)B(O)O)cc2)cc(C)c1O
- inhibition (J774.A1): inactive
